Laboratory results from ChEMBL document CHEMBL1165950, “Design and synthesis of new potent anticancer pyrazoles with high FLT3 kinase inhibitory selectivity” (Bioorg Med Chem, 2010).

Key:
Assay type in all cases: functional
A549 [1] = experiment: Cytotoxicity against human A549 cells assessed as cell growth at 0.001 uM after 48 hrs by sulforhodamine B assay; conditions: A549, 48 h, read-out: Activity
In short: (§1)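 NCI-60 five-dose screen. Cells were grown in RPMI 1640 with 5% FBS and 2 mM L-glutamine, plated at 5000–40,000 cells/well and preincubated for 24 h. Time-zero plates were TCA-fixed. DMSO-solubilized drug was added at five concentrations (10-fold or ½-log serial dilutions) for 48 h at 37 °C, 5% CO2. Cells were TCA-fixed, stained with 0.4% SRB and read at 515 nm. Percent growth used time-zero, control and test absorbances.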

NCI-H322M [2] = experiment: Cytotoxicity against human NCI-H322M cells assessed as cell growth at 0.001 uM after 48 hrs by sulforhodamine B assay; conditions: read-out: Activity
PC-3 = experiment: Cytotoxicity against human PC3 cells assessed as cell growth at 0.001 uM after 48 hrs by sulforhodamine B assay; conditions: PC-3, 48 h, read-out: Activity
T47D [3] = experiment: Cytotoxicity against human T47D cells assessed as cell growth at 1 uM after 48 hrs by sulforhodamine B assay; conditions: read-out: Activity
M14 [4] = experiment: Cytotoxicity against human M14 cells assessed as cell growth at 1 uM after 48 hrs by sulforhodamine B assay; conditions: M14, 48 h, read-out: Activity
SW-620 [5] = experiment: Growth inhibition of human SW620 cells after 48 hrs by sulforhodamine B assay; conditions: SW-620, 48 h; for CC50: read-out: LC50 (the source's name)
In short: (§2)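 NCI 60-cell screen, five-dose mode. Cells grown in RPMI 1640 with 5% FBS and 2 mM L-glutamine and plated at 5000-40,000 cells/well according to doubling time. After 24 h preincubation, a Tz plate was TCA-fixed. Five concentrations (10-fold or 1/2 log dilutions) were applied for 48 h at 37 °C. SRB staining read at 515 nm. IC50 taken from [(Ti-Tz)/(C-Tz)]×100 = 50.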

UO-31 = experiment: Cytotoxicity against human UO31 cells assessed as cell growth at 0.001 uM after 48 hrs by sulforhodamine B assay; conditions: UO-31, 48 h, read-out: Activity
HCT-116 = experiment: Growth inhibition of human HCT116 cells after 48 hrs by sulforhodamine B assay; conditions: HCT-116, 48 h; for CC50: read-out: LC50 (the source's name); in short: as §2
ACHN = experiment: Growth inhibition of human ACHN cells after 48 hrs by sulforhodamine B assay
In short: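 NCI five-dose SRB assay in RPMI 1640 with 5% FBS and 2 mM L-glutamine. Cells were preincubated 24 h, then exposed 48 h at 37 °C to five concentrations (10-fold or half-log serial dilutions from DMSO stocks). TCA fixation, SRB staining, and absorbance at 515 nm followed. IC50 was taken where [(Ti−Tz)/(C−Tz)]×100 = 50, with Tz as time-zero cell density.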

LOX IMVI [6] = experiment: Cytotoxicity against human LOXIMVI cells assessed as cell growth at 0.001 uM after 48 hrs by sulforhodamine B assay; conditions: read-out: Activity
SW-620 [7] = experiment: Cytotoxicity against human SW620 cells assessed as cell growth at 1 uM after 48 hrs by sulforhodamine B assay; conditions: SW-620, 48 h, read-out: Activity
HT-29 = experiment: Cytotoxicity against human HT-29 cells assessed as cell growth at 100 nM after 48 hrs by sulforhodamine B assay; conditions: HT-29, 48 h, read-out: Activity
SK-OV-3 = experiment: Cytotoxicity against human SKOV3 cells assessed as cell growth at 0.01 uM after 48 hrs by sulforhodamine B assay; conditions: SK-OV-3, 48 h, read-out: Activity
HCC 2998 = experiment: Cytotoxicity against human HCC2998 cells assessed as cell growth at 10 uM; conditions: read-out: Activity
In short: (§3)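 Single-dose NCI-60 screen at 10 µM. Cells were grown in RPMI 1640 with 5% FBS and 2 mM L-glutamine, then treated for 48 h at 37 °C. Protein was measured by SRB staining with absorbance at 515 nm. Percentage growth was recorded, and inhibition percentage was calculated as 100 minus growth percentage.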

OVCAR-8 = experiment: Growth inhibition of human OVCAR8 cells after 48 hrs by sulforhodamine B assay; conditions: OVCAR-8, 48 h; for CC50: read-out: LC50 (the source's name); in short: as §2
M14 [8] = experiment: Growth inhibition of human M14 cells after 48 hrs by sulforhodamine B assay; conditions: M14, 48 h; for CC50: read-out: LC50 (the source's name); in short: as §2
SF-268 = experiment: Cytotoxicity against human SF268 cells assessed as cell growth at 0.001 uM after 48 hrs by sulforhodamine B assay; conditions: SF-268, 48 h, read-out: Activity
NCI-H460 = experiment: Growth inhibition of human NCI-H460 cells after 48 hrs by sulforhodamine B assay; conditions: NCI-H460, 48 h; for CC50: read-out: LC50 (the source's name); in short: as §2
IGROV-1 = experiment: Cytotoxicity against human IGROV1 cells assessed as cell growth at 0.001 uM after 48 hrs by sulforhodamine B assay; conditions: IGROV-1, 48 h, read-out: Activity
T47D [9] = experiment: Cytotoxicity against human T47D cells assessed as cell growth at 10 uM after 48 hrs by sulforhodamine B assay; conditions: read-out: Activity
NCI/ADR-RES = experiment: Cytotoxicity against human NCI/ADR-RES cells assessed as cell growth at 0.01 uM after 48 hrs by sulforhodamine B assay; conditions: read-out: Activity
OVCAR-4 = experiment: Growth inhibition of human OVCAR4 cells after 48 hrs by sulforhodamine B assay; conditions: OVCAR-4, 48 h; for CC50: read-out: LC50 (the source's name); in short: as §2
BT-549 = experiment: Cytotoxicity against human BT549 cells assessed as cell growth at 10 uM after 48 hrs by sulforhodamine B assay; conditions: BT-549, 48 h, read-out: Activity; in short: as §1
CAKI-1 = experiment: Cytotoxicity against human Caki1 cells assessed as cell growth at 10 uM; conditions: read-out: Activity; in short: as §3
M14 [10] = experiment: Cytotoxicity against human M14 cells assessed as cell growth at 100 nM after 48 hrs by sulforhodamine B assay; conditions: M14, 48 h, read-out: Activity
A549 [11] = experiment: Cytotoxicity against human A549 cells assessed as cell growth at 10 uM after 48 hrs by sulforhodamine B assay; conditions: A549, 48 h, read-out: Activity; in short: as §1
LOX IMVI [12] = experiment: Growth inhibition of human LOXIMVI cells after 48 hrs by sulforhodamine B assay; conditions: for CC50: read-out: LC50 (the source's name); in short: as §2
UACC-62 = experiment: Cytotoxicity against human UACC62 cells assessed as cell growth at 1 uM after 48 hrs by sulforhodamine B assay; conditions: UACC-62, 48 h, read-out: Activity
MOLT-4 = experiment: Cytotoxicity against human MOLT4 cells assessed as cell growth at 0.001 uM after 48 hrs by sulforhodamine B assay; conditions: MOLT-4, 48 h, read-out: Activity
NCI-H322M [13] = experiment: Cytotoxicity against human NCI-H322M cells assessed as cell growth at 100 nM after 48 hrs by sulforhodamine B assay; conditions: read-out: Activity

`COc1cc(C)cc(-c2c(-c3ccnc(-c4ccc(C(C)=O)cc4)c3)cnn2CC#N)c1` gave a growth at 0.001 µM (A549 [1]) of 95%, a growth at 0.001 µM (NCI-H322M [2]) of 102% and a growth at 0.001 µM (PC-3) of 101%. For the same compound, the growth at 1 µM (T47D [3]) was -9%, the growth at 1 µM (M14 [4]) was -19% and the GI50 (SW-620 [5]) was 2.27 µM. For the same compound, the TGI (SW-620 [5]) was > 100 µM, the CC50 (SW-620 [5]) was > 100 µM and the growth at 0.001 µM (UO-31) was 88%. The GI50 (HCT-116) was 1.7 µM, the TGI (HCT-116) was 5.4 µM and the CC50 (HCT-116) was > 100 µM. For the same compound, the GI50 (ACHN) was 3.76 µM, the LC50 (concentration giving 50% net cell kill) (ACHN) was > 100 µM and the TGI (ACHN) was > 100 µM. The growth at 0.001 µM (LOX IMVI [6]) was 101%, the growth at 1 µM (SW-620 [7]) was 12% and the growth at 0.1 µM (HT-29) was 95%. For the same compound, the growth at 0.01 µM (SK-OV-3) was 98%, the growth at 10 µM (HCC 2998) was 80.8% and the GI50 (OVCAR-8) was 2.86 µM. The TGI (OVCAR-8) was > 100 µM, the CC50 (OVCAR-8) was > 100 µM and the GI50 (M14 [8]) was 1.97 µM. The CC50 (M14 [8]) was > 100 µM, the growth at 0.001 µM (SF-268) was 97% and the GI50 (NCI-H460) was 2.41 µM. For the same compound, the CC50 (NCI-H460) was > 100 µM, the growth at 0.001 µM (IGROV-1) was 107% and the growth at 10 µM (T47D [9]) was -12%. For the same compound, the growth at 0.01 µM (NCI/ADR-RES) was 91%, the GI50 (OVCAR-4) was 5.13 µM and the TGI (OVCAR-4) was > 100 µM. The CC50 (OVCAR-4) was > 100 µM, the growth at 10 µM (BT-549) was 24% and the growth at 10 µM (CAKI-1) was 70.4%. For the same compound, the growth at 0.1 µM (M14 [10]) was 79%, the growth at 10 µM (A549 [11]) was 30% and the GI50 (LOX IMVI [12]) was 3.39 µM. The TGI (LOX IMVI [12]) was > 100 µM, the CC50 (LOX IMVI [12]) was > 100 µM and the growth at 1 µM (UACC-62) was 25%. The growth at 0.001 µM (MOLT-4) was 102% and the growth at 0.1 µM (NCI-H322M [13]) was 100%.

For `Cc1cc(O)cc(-c2nn(CC#N)cc2-c2ccnc(-c3ccc(Oc4ccccc4)cc3)c2)c1`, the growth at 0.001 µM (A549 [1]) was 96%, the growth at 0.001 µM (NCI-H322M [2]) was 94% and the growth at 0.001 µM (PC-3) was 98%. The growth at 1 µM (T47D [3]) was -26%, the growth at 1 µM (M14 [4]) was -96% and the GI50 (SW-620 [5]) was 1.94 µM. It also gave a TGI (SW-620 [5]) of 4.33 µM, a CC50 (SW-620 [5]) of 9.63 µM and a growth at 0.001 µM (UO-31) of 91%. For the same compound, the GI50 (HCT-116) was 1.56 µM, the TGI (HCT-116) was 2.9 µM and the CC50 (HCT-116) was 5.38 µM. The GI50 (ACHN) was 2.84 µM, the LC50 (concentration giving 50% net cell kill) (ACHN) was 33.8 µM and the TGI (ACHN) was 9.14 µM. The growth at 0.001 µM (LOX IMVI [6]) was 100%, the growth at 1 µM (SW-620 [7]) was -52% and the growth at 0.1 µM (HT-29) was 91%. For the same compound, the growth at 0.01 µM (SK-OV-3) was 98%, the growth at 10 µM (HCC 2998) was 28.2% and the GI50 (OVCAR-8) was 2.08 µM. The TGI (OVCAR-8) was 5.54 µM, the CC50 (OVCAR-8) was 21.9 µM and the GI50 (M14 [8]) was 1.7 µM. For the same compound, the TGI (M14 [8]) was 3.12 µM, the CC50 (M14 [8]) was 5.73 µM and the growth at 0.001 µM (SF-268) was 88%. It also gave a GI50 (NCI-H460) of 1.87 µM, a TGI (NCI-H460) of 3.58 µM and a CC50 (NCI-H460) of 6.85 µM. For the same compound, the growth at 0.001 µM (IGROV-1) was 98%, the growth at 10 µM (T47D [9]) was -67% and the growth at 0.01 µM (NCI/ADR-RES) was 96%. The GI50 (OVCAR-4) was 4.56 µM, the TGI (OVCAR-4) was 16 µM and the CC50 (OVCAR-4) was 48.6 µM. It also gave a growth at 10 µM (BT-549) of -81%, a growth at 10 µM (CAKI-1) of 58.8% and a growth at 0.1 µM (M14 [10]) of 94%. For the same compound, the growth at 10 µM (A549 [11]) was -71%, the GI50 (LOX IMVI [12]) was 1.87 µM and the TGI (LOX IMVI [12]) was 3.39 µM. The CC50 (LOX IMVI [12]) was 6.13 µM, the growth at 1 µM (UACC-62) was 33% and the growth at 0.001 µM (MOLT-4) was 99%. For the same compound, the growth at 0.1 µM (NCI-H322M [13]) was 95%.
